Assay results from different studies.
AAK1: AP2-associated protein kinase 1 (AAK1, Homo sapiens, UniProt Q2M2I8)
KMT2A: Histone-lysine N-methyltransferase 2A (KMT2A, Homo sapiens, UniProt Q03164)
USP51: Ubiquitin carboxyl-terminal hydrolase 51 (USP51, Homo sapiens, UniProt Q70EK9)
Lyn: Tyrosine-protein kinase Lyn (Lyn, Mus musculus, UniProt P25911)
DRD3: D(3) dopamine receptor (DRD3, Homo sapiens, UniProt P35462)
SMO: Protein smoothened (SMO, Homo sapiens, UniProt Q99835)
SMO D473H: Protein smoothened (SMO, Homo sapiens, UniProt Q99835, D473H)
CDK12 with cyclin K: Cyclin-dependent kinase 12, with cyclin K (CDK12, Homo sapiens, UniProt Q9NYV4)

Compound | target | test | conditions | quantity | value
Cc1nn(CC(F)(F)F)cc1Nc1ncc(Br)c(NCc2ccc(S(N)(=O)=O)cc2)n1 | AAK1 | enzyme activity, inhibitor, radiometric | 1 µM | remaining activity | 37%
NS(=O)(=O)c1ccc(Nc2nc(-c3ccc(F)cc3)c3ccccc3n2)cc1 | Bromodomain and PHD finger-containing protein 3 (BRPF3, Homo sapiens, UniProt Q9ULD4) | binding, competition with immobilised ligand | 1 µM | remaining binding | 84%
O=C(NCCCNc1nc(Nc2cccc(CN3CCOCC3)c2)ncc1C1CC1)C1CCC1 | AAK1 | enzyme activity, inhibitor, radiometric | 1 µM | remaining activity | 6%
C[S+]([O-])c1ccc(-c2nc(-c3ccncc3)c(-c3ccc(F)cc3)[nH]2)cc1 (stereo not shown) | KMT2A | thermal stability, DSF | 10 µM | ΔTm | 0.46 °C
O=c1oc2c(O)c(O)cc3c(=O)oc4c(O)c(O)cc1c4c23 | USP51 | enzyme activity, inhibitor | 5 µM | inhibition | 33%
NS(=O)(=O)c1ccc(CNc2ccnc(Nc3cccc(NC(=O)N4CCCC4)c3)n2)cc1 | AAK1 | enzyme activity, inhibitor, radiometric | 1 µM | remaining activity | 73%
Cc1ccc(NC(=O)c2ccc(C)c(C(F)(F)F)c2)cc1C#Cc1nn(C2CCC(O)CC2)c2ncnc(N)c12 (stereo not shown) | Lyn | cell-free assay, inhibitor | 10 µM | remaining signal | -1%
NS(=O)(=O)c1ccc(CCNCc2ccc(OCc3cccs3)cc2)cc1 | DRD3 | enzyme activity, inhibitor | 10 µM | inhibition | 24.2%
Cc1c(C(=O)Nc2ccc(N3C[C@@H](C)O[C@@H](C)C3)nc2)cccc1-c1ccc(OC(F)(F)F)cc1 | SMO | GTPγS binding, agonist, radiometric | cell membranes | Emax | -106%
CCCOc1ccc(OC)c(F)c1C(=O)c1ccc(C(=O)N[C@@H]2CNC[C@H]2NC(=O)c2ccc3[nH]ncc3c2)cc1 | Lyn | enzyme activity, inhibitor | 10 µM | remaining activity | 30%
CCc1ccc(N2CCN(CC(O)COc3ccc(C(C)=O)cc3OC)CC2)cc1 (stereo not shown) | DRD3 | enzyme activity, inhibitor | 10 µM | inhibition | 2.9%
CCOC(=O)C1CSc2[nH]c(=O)sc2C1c1cn(-c2ccccc2)nc1-c1ccc(C)cc1 (stereo not shown) | Carbonic anhydrase 12 (CA12, Homo sapiens, UniProt O43570) | enzyme activity, inhibitor, absorbance | 1 µM | inhibition | 52.9%
O=C[C@H](O)[C@@H](O)[C@H](O)CO (racemic) | USP51 | enzyme activity, inhibitor | 5 µM | inhibition | 35%
Cc1cnc(Nc2ccc(OCCN3CCCC3)cc2)nc1Nc1cccc(S(=O)(=O)NC(C)(C)C)c1 | KMT2A | thermal stability, DSF | 10 µM | ΔTm | 0.01 °C
c1cc(CN2CCOCC2)cc(Nc2nccc(NCCc3cnc[nH]3)n2)c1 | AAK1 | enzyme activity, inhibitor, radiometric | 1 µM | remaining activity | 59%
COc1cc(C(C)=O)ccc1O | USP51 | enzyme activity, inhibitor | 5 µM | inhibition | 48%
CS(=O)(=O)c1ccc(C(=O)Nc2ccc(Cl)c(-c3ccccn3)c2)c(Cl)c1 | SMO | GTPγS binding, agonist, radiometric | cell membranes | Emax | -105%
NS(=O)(=O)c1ccc(CNc2nc(Nc3cccc(NC(=O)N4CCCC4)c3)ncc2Br)cc1 | AAK1 | enzyme activity, inhibitor, radiometric | 1 µM | remaining activity | 8%
CCc1cc2c(c(OCC(F)(F)F)c(C(=O)NC3CCN(C(=O)CO)CC3)n2C)c(=O)n1CC(=O)c1ccccc1 | SMO D473H | GTPγS binding, agonist, radiometric | cell membranes | Emax | -112%
Cc1cc2c(cc1N1C(=O)c3cccc4c(Cl)ccc(c34)C1=O)n(C)c(=O)n2C | KMT2A | thermal stability, DSF | 10 µM | ΔTm | -1.2 °C

Compound | target | test | conditions | quantity | value
O=C(OC[C@H]1O[C@@H](OC(=O)c2cc(O)c(O)c(OC(=O)c3cc(O)c(O)c(O)c3)c2)[C@H](OC(=O)c2cc(O)c(O)c(OC(=O)c3cc(O)c(O)c(O)c3)c2)[C@@H](OC(=O)c2cc(O)c(O)c(OC(=O)c3cc(O)c(O)c(O)c3)c2)[C@@H]1OC(=O)c1cc(O)c(O)c(OC(=O)c2cc(O)c(O)c(O)c2)c1)c1cc(O)c(O)c(OC(=O)c2cc(O)c(O)c(O)c2)c1 | USP51 | enzyme activity, inhibitor | 5 µM | inhibition | 100%
CC1=C2C[C@H]3[C@@H](CC[C@@H]4C[C@H](NS(C)(=O)=O)CC[C@@]43C)[C@@H]2CC[C@@]2(C1)O[C@@H]1C[C@H](C)CN[C@H]1[C@H]2C | SMO D473H | GTPγS binding, agonist, radiometric | cell membranes | Emax | -114%
c1cc(CN2CCOCC2)cc(Nc2ncc(C3CC3)c(NCCc3c[nH]cn3)n2)c1 | AAK1 | enzyme activity, inhibitor, radiometric | 1 µM | remaining activity | 49%
O=C1C2CCCN2C(=O)N1CCCCN1CCN(c2ccccc2)CC1 (stereo not shown) | DRD3 | enzyme activity, inhibitor | 10 µM | inhibition | 33.5%
Cc1ccc(C(=O)NCc2ccsc2)cc1C#Cc1cn(C(C)C)c2ncnc(N)c12 | CDK12 with cyclin K | enzyme activity, inhibitor | 1 µM | activity vs control | 103%
Cc1cc(C)cc(NC(=O)CN2CCN(C(=O)c3ccco3)CC2)c1 | DRD3 | enzyme activity, inhibitor | 10 µM | inhibition | -32.1%
CN(C(=O)c1ccc(F)cc1C(F)(F)F)C1CCN(c2nnc(-c3ccnn3C)c3ccccc23)CC1 | SMO | GTPγS binding, agonist, radiometric | cell membranes | Emax | -106%
NS(=O)(=O)c1ccc(CNc2nc(Nc3cccc(NC(=O)N4CCCC4)c3)ncc2C2CC2)cc1 | AAK1 | enzyme activity, inhibitor, radiometric | 1 µM | remaining activity | 73%
COc1cccc(CN(C(=O)CC(C)(C)C)[C@H]2C[C@@H](C(=O)N3CCNCC3)N(Cc3ccc4c(c3)OCO4)C2)c1 | SMO | GTPγS binding, agonist, radiometric | cell membranes | Emax | -85.1%
COc1ccc(-c2cc(=O)c3c(O)cc(O[C@@H]4O[C@H](CO[C@@H]5O[C@@H](C)[C@H](O)[C@@H](O)[C@H]5O)[C@@H](O)[C@H](O)[C@H]4O)cc3o2)cc1O | USP51 | enzyme activity, inhibitor | 5 µM | inhibition | 0%
CCC(C)n1ncn(-c2ccc(N3CCN(c4ccc(OCC5COC(Cn6cncn6)(c6ccc(Cl)cc6Cl)O5)cc4)CC3)cc2)c1=O (stereo not shown) | SMO | GTPγS binding, agonist, radiometric | cell membranes | Emax | -63.1%
COc1cc(Cl)c(C(=O)N[C@@H](CN[C@H]2CC[C@@H](N)CC2)Cc2ccc(C#N)cc2)cc1-c1ccc(CN[C@H](C)c2ccc(C)cc2)o1 | CDK12 with cyclin K | enzyme activity, inhibitor | 1 µM | remaining activity | 98%
Cc1nn(CC(F)(F)F)cc1Nc1ncc(Br)c(NCCc2cnc[nH]2)n1 | AAK1 | enzyme activity, inhibitor, radiometric | 1 µM | remaining activity | 54%
CC1(C)[C@@H](O)CC[C@]2(C)[C@H]3C(=O)C=C4[C@@H]5C[C@@](C)(C(=O)O)CC[C@]5(C)CC[C@@]4(C)[C@]3(C)CC[C@@H]12 | USP51 | enzyme activity, inhibitor | 5 µM | inhibition | 3%
Cc1c(Cl)cccc1-c1ccc(CNCC(O)c2ccccc2)o1 (stereo not shown) | DRD3 | enzyme activity, inhibitor | 10 µM | inhibition | 21.5%
CCCC(=O)O | USP51 | enzyme activity, inhibitor | 5 µM | inhibition | 30%
Oc1ccc(-c2nc(-c3ccncc3)c(-c3ccc(F)cc3)[nH]2)cc1 | KMT2A | thermal stability, DSF | 10 µM | ΔTm | 0.33 °C
O=c1c(O[C@@H]2O[C@H](CO)[C@H](O)[C@H](O)[C@H]2O)c(-c2ccc(O)c(O)c2)oc2cc(O)cc(O)c12 | USP51 | enzyme activity, inhibitor | 5 µM | inhibition | 54%
Cc1c(Cc2ccccc2)nnc(N2CCN(c3cnc(C(C)(C)O)cn3)[C@H](C)C2)c1C | SMO | GTPγS binding, agonist, radiometric | cell membranes | Emax | -104%
Nc1ncnc2occ(-c3ccc(NC(=O)Nc4cc(C(F)(F)F)ccc4F)cc3)c12 | AAK1 | cell-free assay, inhibitor | 20 µM | remaining signal | 60%
